Assay results pooled from the literature.
Each line is one published result; the experiments were not run side by side.
Matrix: plasma

Compound | system | conditions | Cmax
C[C@H]1Oc2cc(cnc2N)-c2c(nn(C)c2C#N)CN(C)C(=O)c2ccc(F)cc21 | Sprague-Dawley rat | intravenous, 1 mg/kg, single dose | 2250 ng/mL
CCCCCCCCCC(=O)N[C@@H](Cc1c[nH]c2ccccc12)C(=O)N[C@H](CC(N)=O)C(=O)N[C@@H](CC(=O)O)C(=O)N[C@@H]1C(=O)NCC(=O)N[C@@H](CCCN)C(=O)N[C@@H](CC(=O)O)C(=O)N[C@H](C)C(=O)N[C@@H](CC(=O)O)C(=O)NCC(=O)N[C@H](CO)C(=O)N[C@@H]([C@H](C)CC(=O)O)C(=O)N[C@@H](CC(=O)c2ccccc2N)C(=O)O[C@@H]1C | male Wistar rat | subcutaneous, 125 mg/kg, single dose | 205000 ng/mL
COc1ccc(N(Cc2csc(-c3ccccc3)n2)C(=O)CCCCCC(=O)NO)cc1 | female Sprague-Dawley rat | intravenous, 5 mg/kg | 150 ng/mL
CCN(CC)Cc1ccc2cc(COC(=O)Nc3ccc(C(=O)NO)cc3)ccc2c1 | male Sprague-Dawley rat | oral, 10 mg/kg | 2650 ng/mL
Nc1ccn([C@@H]2O[C@H](CO)[C@@H](O)C2(F)F)c(=O)n1 | male Sprague-Dawley rat | intraperitoneal, 5 mg/kg | 12500 ng/mL
CCOc1c([C@H](C)n2nc(C)c3c(N)ncnc32)cc(Cl)c(F)c1[C@@H]1CNC(=O)C1 | male Sprague-Dawley rat | oral, 2 mg/kg, single dose | 666 ng/mL
COc1cc(-c2cc(C(C)=O)n3ccccc23)c(OC)cc1Cn1ccnc1 | male Sprague-Dawley rat | oral, 5 mg/kg | 876 ng/mL
CC[C@@H]([C@H](C)O)n1ncn(-c2ccc(N3CCN(c4ccc(OC[C@@H]5CO[C@@](Cn6cncn6)(c6ccc(F)cc6F)C5)cc4)CC3)cc2)c1=O | Sprague-Dawley rat | oral, 40 mg/kg | 703 ng/mL
COc1nc(-c2cccc(-c3ccccc3)c2C)ccc1CNCCNC(=O)CCCCCCCCCCC(=O)N1CCN(CCNC(=O)c2cc3c(=O)n4cccc(C)c4nc3n(CCc3cccs3)c2=N)CC1 | male Sprague-Dawley rat | intravenous, 2 mg/kg | 1800 ng/mL
CONC(=O)c1cccc2c1cc(C)n2-c1nc2c(c(NCc3ccccc3)n1)CCCN2 | male Sprague-Dawley rat | oral, 10 mg/kg, single dose | 23.4 ng/mL
CNC(=O)c1cc(Oc2ccc(NC(=O)Nc3ccc(Cl)c(C(F)(F)F)c3)cc2)ccn1 | male Sprague-Dawley rat | oral, 100 mg/kg, single dose | 956 ng/mL
COc1cc(C2C3=C(COC3=O)N(CCO)c3cc4c(cc32)CCC4)cc(OC)c1OC (centres unmarked) | female Sprague-Dawley rat | intraperitoneal, 50 mg/kg | 915 ng/mL
C[C@H]1[C@@H](O)O[C@@H]2O[C@@]3(C)CC[C@H]4[C@H](C)CC[C@@H]1[C@@]24OO3 | male Sprague-Dawley rat | oral, 10 mg/kg | 169 ng/mL
CC(=O)O[C@@H]1CC[C@@]2(C)[C@@H](CC[C@]3(C)[C@@H]2C(=O)C=C2[C@@H]4[C@@H](C)[C@H](C)CC[C@]4(C)CC[C@]23C)[C@@]1(C)C(=O)O | female Wistar rat | oral, 1 mg/kg, single dose | 3360 ng/mL
O=C1CCC(N2Cc3cc(C4CCN(Cc5ccccc5)CC4)ccc3C2=O)C(=O)N1 (centres unmarked) | male Sprague-Dawley rat | intravenous, 1 mg/kg | 113 ng/mL
C=CCn1c(=O)c2cnc(Nc3ccc(N4CCN(C)CC4)cc3)nc2n1-c1ccc2c(n1)[C@@](O)(CC)CC2 | rat | oral, 60 mg/kg | 4 µM
CCCCC(=O)Nc1ccc(-c2ccc3ncn(CCC)c(=O)c3c2)cn1 | male rat | intravenous, 2.5 mg/kg | 3090 ng/mL
